Data on 26 compounds can be found in ChEMBL document CHEMBL5104204, “Synthesis and in vitro anticancer evaluation of novel flavonoid-based amide derivatives as regulators of the PI3K/AKT signal pathway for TNBC treatment” (RSC Med Chem, 2022).

Holding throughout (type): functional, cell-based
The subject of one test is MCF7. As to the kind of experiment: Antitumor activity against human MCF7 cells assessed as inhibit cell proliferation incubated for 72 hrs by CCK-8 assay. To be noted: MCF7, 72 h. Summed up: (§1)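 CCK8 viability readout. Culture media: HCC1937, A549, HeLa and GTL-16 in RPMI 1640; MDA-MB-231, MCF-7 and HepG2 in high-glucose DMEM; all with 10% FBS and penicillin/streptomycin, 37 °C, 5% CO2. 4×10^3–6×10^3 cells/well, 24 h, then compounds in serum-free medium, 72 h at 37 °C. 10% CCK8, 2 h, OD 450/630 nm. Five wells per group; IC50 from inhibition rate; three independent experiments, mean ± SD.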

The test system of a further test is HeLa. As to the kind of experiment: Antitumor activity against human HeLa cells assessed as inhibit cell proliferation incubated for 72 hrs by CCK-8 assay. Put shortly: as §1
(Tetrazolium dyes change colour on reduction, which living cells bring about.)

Another test has as its system GTL 16 cell line. As to the kind of experiment: Antitumor activity against human GTL 16 cell line assessed as inhibit cell proliferation incubated for 72 hrs by CCK-8 assay. The settings on record: GTL 16, 72 h. Put shortly:
as §1

Another test concerns A549. As to the kind of experiment: Antitumor activity against human A549 cells assessed as inhibit cell proliferation incubated for 72 hrs by CCK-8 assay. To be noted: A549, 72 h. Summed up: as §1
The next test has as its system HCC1937. Nature of the test: Antitumor activity against human HCC1937 cells assessed as inhibit cell proliferation incubated for 72 hrs by CCK-8 assay. The settings on record: HCC1937, 72 h. Summed up: as §1
The subject of the next test is HepG2. Nature of the test: Antitumor activity against human HepG2 cells assessed as inhibit cell proliferation incubated for 72 hrs by CCK-8 assay. The settings on record: HepG2, 72 h. Put shortly:
as §1

For another test, the system named is MDA-MB-231. Nature of the test: Antitumor activity against human MDA-MB-231 cells assessed as inhibit cell proliferation incubated for 72 hrs by CCK-8 assay. To be noted: MDA-MB-231, 72 h. Summed up:
as §1

Structures are written as SMILES. pIC50: −log10 of the molar value.

As a reminder, the pIC50 is −log10 of the IC50, conventionally taken in molar units. `O=C(Nc1cccc(-c2oc3cc(-c4ccc(F)cc4)ccc3c(=O)c2O)c1)c1ccc(F)cc1F`: the pIC50 with MCF7 was 4.87; with HeLa, 4.97; in the test with GTL 16 cell line it was 5.02; in the test with A549, 4.69; in the test on HCC1937, 5.16; in the test on HepG2 it was 4.58. In the test on MDA-MB-231, the pIC50 is 4.95.
As to `CCc1ccc(C(=O)Nc2cccc(-c3oc4cc(-c5ccc(F)cc5)ccc4c(=O)c3O)c2)cc1`, the pIC50 in the test with MCF7 is 4.64; in the test on HeLa, 4.68; with GTL 16 cell line it was 4.61; in the test with A549 it was 4.73; in the test on HCC1937, 4.88; in the test on HepG2, 4.69. In addition, the pIC50 in the test with MDA-MB-231 is 5.04.
Take `Cc1cc(C)cc(C(=O)Nc2cccc(-c3oc4cc(-c5ccc(F)cc5)ccc4c(=O)c3O)c2)c1`: the negative-log IC50 (pIC50) is 4.69 in the test on MCF7; 5.26 in the test on HeLa; 4.87 in the test with GTL 16 cell line; 5.43 in the test with A549; 5.31 in the test with HCC1937; 4.87 in the test on HepG2. In addition, the pIC50 in the test on MDA-MB-231 was 4.92.
Turning to `N#Cc1ccc(C(=O)Nc2cccc(-c3oc4cc(-c5ccc(F)cc5)ccc4c(=O)c3O)c2)cc1`, the pIC50 with MCF7 is 5.58; in the test on HeLa, 4.63; in the test with GTL 16 cell line, 4.50; in the test with A549 it was 5.63; in the test with HCC1937 it was 5.52; with HepG2, 5.15. Besides, in the test with MDA-MB-231, the pIC50 is 4.94.
For `COc1ccc(C(=O)Nc2cccc(-c3oc4cc(-c5ccc(F)cc5)ccc4c(=O)c3O)c2)c(F)c1`, the pIC50 is 4.70 in the test on MCF7; 4.79 with HeLa; 4.82 with GTL 16 cell line; 4.40 with A549; 4.61 in the test on HCC1937; 4.34 with HepG2. In the test with MDA-MB-231, the negative-log IC50 (pIC50) is 4.76.
Regarding `O=C(Nc1cccc(-c2oc3cc(-c4ccc(F)cc4)ccc3c(=O)c2O)c1)c1ccc([N+](=O)[O-])cc1`, the negative-log IC50 (pIC50) in the test on MCF7 is 5.40; in the test with HeLa, 4.91; in the test on GTL 16 cell line, 4.74; in the test with A549, 5.61; in the test with HCC1937, 5.25; in the test on HepG2 it was 5.73. In the test on MDA-MB-231, the pIC50 is 4.83.
Take `COc1cccc(C(=O)Nc2cccc(-c3oc4cc(-c5ccc(F)cc5)ccc4c(=O)c3O)c2)c1`: the pIC50 with MCF7 was 4.82; in the test with HeLa, 5.25; with GTL 16 cell line, 4.90; in the test on A549, 4.97; in the test on HCC1937, 4.72; with HepG2, 5.00. Moreover, the pIC50 with MDA-MB-231 is 5.04.
Regarding `O=C(Nc1cccc(-c2oc3cc(-c4ccc(F)cc4)ccc3c(=O)c2O)c1)c1ccc(Br)cc1F`, the pIC50 is 4.34 with A549 and below 4.00 in the test on HepG2.
Regarding `O=C(Nc1cccc(-c2oc3cc(-c4ccc(F)cc4)ccc3c(=O)c2O)c1)c1ccc(Br)cc1`, the pIC50 in the test on MCF7 was 4.62; in the test with HeLa, 5.01; in the test on GTL 16 cell line, 4.59; with A549, 4.87; in the test on HCC1937 it was 5.06; in the test on HepG2, 4.86. Besides, in the test with MDA-MB-231, the pIC50 is 4.60.
In the case of `O=C(Nc1cccc(-c2oc3cc(-c4ccc(F)cc4)ccc3c(=O)c2O)c1)c1ccc(C(F)(F)F)cc1`, the pIC50 with MCF7 is 4.49; in the test with HeLa, 4.76; with GTL 16 cell line, 4.48; in the test with A549 it was 4.71; in the test with HCC1937, 5.13; in the test on HepG2, 4.37. Besides, the negative-log IC50 (pIC50) in the test on MDA-MB-231 was 4.53.
As for `Cc1cccc(C(=O)Nc2cccc(-c3oc4cc(-c5ccc(F)cc5)ccc4c(=O)c3O)c2)c1`, the pIC50 with MCF7 is 5.11; in the test on HeLa, 5.18; in the test on GTL 16 cell line, 4.96; with A549, 4.78; with HCC1937 it was 5.10; in the test on HepG2, 4.87. Further, the pIC50 in the test with MDA-MB-231 was 5.55.
Turning to `COc1ccccc1C(=O)Nc1cccc(-c2oc3cc(-c4ccc(F)cc4)ccc3c(=O)c2O)c1`, the pIC50 in the test with MCF7 was 5.68; in the test with HeLa, 4.85; in the test with GTL 16 cell line, 5.20; in the test with A549 it was 4.93; in the test on HCC1937, 5.04; in the test on HepG2, 4.84. In addition, the pIC50 in the test with MDA-MB-231 was 5.29.
For the compound `Cc1cc(C(=O)Nc2cccc(-c3oc4cc(-c5ccc(F)cc5)ccc4c(=O)c3O)c2)ccc1F`, the pIC50 with MCF7 was 5.11; with HeLa it was 4.72; in the test on GTL 16 cell line it was 4.92; in the test with A549, 4.94; with HCC1937, 5.27; with HepG2, 5.02. In addition, in the test with MDA-MB-231, the pIC50 was 5.13.
For the compound `COc1cc(OC)cc(C(=O)Nc2cccc(-c3oc4cc(-c5ccc(F)cc5)ccc4c(=O)c3O)c2)c1`, the pIC50 was 5.46 with MCF7; 5.57 with HeLa; 4.71 in the test with GTL 16 cell line; 5.62 in the test on A549; 5.20 in the test on HCC1937; 4.63 with HepG2. Besides, the pIC50 in the test on MDA-MB-231 was 5.39.
On to `O=C(Nc1cccc(-c2oc3cc(-c4ccc(F)cc4)ccc3c(=O)c2O)c1)c1cccc(F)c1`, for which the pIC50 with MCF7 was 5.24; in the test on HeLa, 5.06; in the test with GTL 16 cell line, 4.80; in the test on A549, 4.81; in the test with HCC1937, 5.18; with HepG2 it was 4.81. Further, the pIC50 in the test on MDA-MB-231 was 5.60.
In the case of `CCCc1ccc(C(=O)Nc2cccc(-c3oc4cc(-c5ccc(F)cc5)ccc4c(=O)c3O)c2)cc1`, the pIC50 with MCF7 is 4.43; in the test on HeLa it was 5.06; in the test with GTL 16 cell line, 4.69; with A549 it was 4.32; with HCC1937, 4.81; with HepG2 it was 4.29. The pIC50 with MDA-MB-231 was 4.49.
On to `O=C(Nc1cccc(-c2oc3cc(-c4ccc(F)cc4)ccc3c(=O)c2O)c1)c1cc(F)cc(F)c1`, for which the pIC50 with MCF7 is 5.60; in the test with HeLa, 5.47; with GTL 16 cell line it was 5.13; with A549 it was 5.12; in the test with HCC1937, 5.68; in the test on HepG2, 5.30. The pIC50 in the test on MDA-MB-231 is 5.61.
For `Cc1ccccc1C(=O)Nc1cccc(-c2oc3cc(-c4ccc(F)cc4)ccc3c(=O)c2O)c1`, the pIC50 is 5.64 in the test with MCF7; 4.93 in the test on HeLa; 4.61 in the test with GTL 16 cell line; 4.76 with A549; 5.00 in the test on HCC1937; 4.71 in the test on HepG2. Moreover, the pIC50 with MDA-MB-231 was 5.31.
`O=c1[nH]cc(F)c(=O)[nH]1` [FLUOROURACIL]: the pIC50 in the test on MCF7 is 5.35; in the test with HeLa it was 5.71; in the test on GTL 16 cell line, 6.08; with A549, 5.58; in the test on HCC1937, 4.59; in the test on HepG2 it was 5.54. Moreover, the pIC50 in the test with MDA-MB-231 was 5.11.
Regarding `COc1ccc(C(=O)Nc2cccc(-c3oc4cc(-c5ccc(F)cc5)ccc4c(=O)c3O)c2)cc1`, the pIC50 in the test on MCF7 is 5.20; in the test on HeLa, 5.32; with GTL 16 cell line, 4.68; in the test on A549 it was 5.06; in the test on HCC1937, 5.26; with HepG2 it was 5.07. For the same compound, the negative logarithm of the IC50 (pIC50) with MDA-MB-231 was 4.78.
As to `Cc1ccc(C(=O)Nc2cccc(-c3oc4cc(-c5ccc(F)cc5)ccc4c(=O)c3O)c2)cc1`, the pIC50 is 5.62 in the test on MCF7; 5.21 with HeLa; 4.89 in the test with GTL 16 cell line; 5.16 in the test with A549; 5.15 in the test with HCC1937; 5.63 with HepG2. Moreover, the pIC50 in the test with MDA-MB-231 was 5.36.
For the compound `O=C(Nc1cccc(-c2oc3cc(-c4ccc(F)cc4)ccc3c(=O)c2O)c1)c1ccc(Cl)cc1`, the pIC50 in the test with MCF7 was 5.33; in the test on HeLa, 5.44; in the test with GTL 16 cell line, 5.04; in the test with A549, 4.97; in the test on HCC1937, 5.39; in the test on HepG2 it was 4.96. For the same compound, the pIC50 in the test on MDA-MB-231 is 4.89.
`O=C(Nc1cccc(-c2oc3cc(-c4ccc(F)cc4)ccc3c(=O)c2O)c1)c1ccc(-c2ccccc2)cc1`: the pIC50 with MCF7 is 4.41; in the test on HeLa, below 4.00; with A549, below 4.00; with HCC1937 it was 4.36; with HepG2 it was 4.05; with MDA-MB-231, 4.20.
On to `O=C(Nc1cccc(-c2oc3cc(-c4ccc(F)cc4)ccc3c(=O)c2O)c1)c1ccccc1F`, for which the pIC50 in the test on MCF7 was 5.12; with HeLa, 5.25; in the test with GTL 16 cell line, 4.76; in the test with A549, 5.36; with HCC1937, 4.97; in the test on HepG2 it was 4.99. Further, the pIC50 in the test on MDA-MB-231 was 5.14.
Take `O=C(Nc1cccc(-c2oc3cc(-c4ccc(F)cc4)ccc3c(=O)c2O)c1)c1ccc(F)cc1`: the pIC50 was 5.07 with MCF7; 5.27 in the test on HeLa; 4.83 in the test on GTL 16 cell line; 5.16 in the test with A549; 4.85 in the test with HCC1937; 5.03 in the test with HepG2. Also, the pIC50 in the test with MDA-MB-231 was 4.80.
`O=C(Nc1cccc(-c2oc3cc(-c4ccc(F)cc4)ccc3c(=O)c2O)c1)c1cnc(Cl)nc1Cl`: the pIC50 in the test on A549 and with HepG2 was below 4.00 throughout.
